Consider 19 compounds from ChEMBL document CHEMBL3244308, “Potential antitumor agents. 22. Latentiated congeners of the 4'-(9-acridinylamino)methanesulfonanilides” (J Med Chem, 1977).

The test system of one data set is L1210. As to the kind of experiment: Antitumor activity against mouse L1210 cells intraperitoneally xenografted in ip dosed C3H/DBA2 F1 hybrid mouse assessed as increase in host lifespan administered daily for 5 days starting 24 hrs post-tumor implantation. The class given is functional. The procedure, abridged:
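10⁵ L1210 cells implanted ip into 18.5-22.5-g C3H/DBA2 F1 mice. Daily ip treatment for 5 days from 24 h after implant, as water-soluble salts (methanesulfonate or hydrochloride) or as homogenized suspensions in aqueous methylcellulose. Groups of six mice. Read-out is increase in life span (T/C% − 100) at the optimum dose (maximal life-span increase, mg/kg/day); 50-day survivors counted.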

Data set [1] can be described thus: Lipophilic-hydrophilic balance, Rm of the compound by reversed-phase partition chromatography. Type of data set: physicochemical.
The subject of another data set is Mus musculus. Briefly: Toxicity in ip dosed mouse assessed as optimum dose that providing maximum increase in life span administered qd for 1 to 5 days. The class given is organism-based. The following applies: in vivo. The procedure, abridged:
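Mice were C3H/DBA2 F1 hybrids weighing 18.5-22.5 g. L1210 cells (10^5) were implanted ip or sc above the right axilla. Daily ip treatment began 24 h later and continued for 5 days (dq 1-5), given in water or as a homogenized suspension in aqueous methylcellulose. The optimum dose (mg/kg/day) is the one giving maximum life-span increase (T/C% - 100). Groups were six mice; 50-day survivors were counted.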

What is called ILS is the gain in survival time of treated over control animals, in per cent. For `CCCC(=O)N(c1ccc(Nc2c3ccccc3nc3c(C)cccc23)c(OC)c1)S(C)(=O)=O`, the ILS in the data set on L1210 is reported as 52%. In addition, the Rm in data set [1] was 0.53. Further, the Activity in the data set on Mus musculus was 75 mg/kg.
The like results for `CCC(=O)N(c1ccc(Nc2c3ccccc3nc3c(C)cccc23)c(OC)c1)S(C)(=O)=O` were, in that order, 31%, 0.37 and 25 mg/kg.
The like results for `COc1cc(N(C(C)=O)S(C)(=O)=O)ccc1Nc1c2ccccc2nc2c(C)cccc12` were, in that order, 38%, 0.24 and 7.5 mg/kg.
Turning to `CCCC(=O)N(c1ccc(Nc2c3ccccc3nc3cc([N+](=O)[O-])ccc23)cc1)S(C)(=O)=O`, the ILS with L1210 amounted to 52%. For the same compound, the Rm in data set [1] turned out to be 0.27. Further, the Activity in the data set with Mus musculus amounted to 50 mg/kg.
For `CCN(CC)/N=N/c1ccc2c(Nc3ccc(NS(C)(=O)=O)cc3)c3ccccc3nc2c1`, the Rm in data set [1] came out at 0.49.
For the compound `CCCCC(=O)N(c1ccc(Nc2c3ccccc3nc3c(C)cccc23)c(OC)c1)S(C)(=O)=O`, the ILS in the data set with L1210 is on record as 50%. For the same compound, in data set [1], the Rm is on record as 0.66. Besides, in the data set with Mus musculus, the Activity was determined as 250 mg/kg.
On the same counts, the results for `CCCCCC(=O)N(c1ccc(Nc2c3ccccc3nc3c(C)cccc23)c(OC)c1)S(C)(=O)=O` are 39%, 0.79 and 66 mg/kg.
The like results for `CCCC(=O)N(c1ccc(Nc2c3ccccc3nc3ccccc23)cc1)S(C)(=O)=O.Cl` were, in that order, 31%, 0.28 and 400 mg/kg.
In the case of `CCCCCC(=O)N(c1ccc(Nc2c3ccccc3nc3ccccc23)cc1)S(C)(=O)=O.Cl`, in the data set on L1210, the ILS stood at 41%. Moreover, in data set [1], the Rm came out at 0.45. In the data set with Mus musculus, the Activity turned out to be 150 mg/kg.
For the compound `CCCCCCCC(=O)N(c1ccc(Nc2c3ccccc3nc3ccccc23)cc1)S(C)(=O)=O.Cl`, the ILS in the data set with L1210 is 41%. In data set [1], this compound showed a Rm of 0.68. Also, the Activity with Mus musculus was found to be 400 mg/kg.
In the case of `CCCCCCCCC(=O)N(c1ccc(Nc2c3ccccc3nc3ccccc23)cc1)S(C)(=O)=O.Cl`, the ILS in the data set on L1210 was found to be 31%. This compound showed a Rm in data set [1] of 0.74. In the data set on Mus musculus, the Activity was 400 mg/kg.
On the same counts, the results for `CCOC(=O)CCC(=O)N(c1ccc(Nc2c3ccccc3nc3c(C)cccc23)c(OC)c1)S(C)(=O)=O` are 43%, 0.62 and 18 mg/kg.
On the same counts, the results for `CC(C)(C)C(=O)N(c1ccc(Nc2c3ccccc3nc3ccccc23)cc1)S(C)(=O)=O.Cl` are 47%, 0.31 and 250 mg/kg.
The like results for `CC(=O)N(c1ccc(Nc2c3ccccc3nc3cc(N)ccc23)cc1)S(C)(=O)=O.Cl` were, in that order, 74%, -0.22 and 2 mg/kg.
`Br.CCC(=O)N(c1ccc(Nc2c3ccccc3nc3cc(N)ccc23)cc1)S(C)(=O)=O`: in the data set on L1210, the ILS is given as 49%. The compound also returned a Rm in data set [1] of -0.04. In addition, the Activity in the data set with Mus musculus stood at 2 mg/kg.
The like results for `CCCC(=O)N(c1ccc(Nc2c3ccccc3nc3cc(N)ccc23)cc1)S(C)(=O)=O.Cl` were, in that order, 53%, 0.13 and 1 mg/kg.
Regarding `CCOC(=O)CCC(=O)N(c1ccc(Nc2c3ccccc3nc3c(C)cccc23)c(OC)c1)S(C)(=O)=O.CS(=O)(=O)O`, the ILS with L1210 is on record as 40%. In addition, the Activity in the data set on Mus musculus came out at 13.3 mg/kg.
For `CCCOC(=O)CCC(=O)N(c1ccc(Nc2c3ccccc3nc3c(C)cccc23)c(OC)c1)S(C)(=O)=O`, in data set [1], the Rm is reported as 0.75. For the same compound, in the data set with Mus musculus, the Activity is 75 mg/kg.
For the compound `CS(=O)(=O)Nc1ccc(Nc2c3ccccc3nc3cc(N)ccc23)cc1`, the ILS in the data set on L1210 is reported as 81%. In data set [1], this compound displayed a Rm of -0.17. In the data set with Mus musculus, the Activity was determined as 2.5 mg/kg.
